High-throughput results deposited in PubChem BioAssay by several laboratories.
SUMO1 PPI mod – alters human SUMO1 binding to SIM partners | inhibition, % at 20 µM | 0.33% of 360,000 active | SUMO1 binding to a labelled peptide, TR-FRET, 1 h; in the data active means inhibition above about 37%
Target sequence (P63165 whole entry, looked up): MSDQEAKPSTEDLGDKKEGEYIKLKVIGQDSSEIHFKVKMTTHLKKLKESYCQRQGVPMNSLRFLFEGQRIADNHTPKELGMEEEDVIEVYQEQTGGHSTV
F508del corr – correctors of CFTR F508del function in bronchial epithelial cells; 0.36% of 350,000 active; activity (quench increase), % at 7.58 µM; AID 720511; CFBE cells, YFP halide quenching; stimulated with forskolin plus potentiator P3; % fluorescence drop versus neutral controls;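 active means mean added fluorescence quench of at least 8% versus neutral control, with both replicates also reaching 8%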;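 further: cells transiently co-express mutant CFTR-F508del with the halide-sensitive YFP; corrector assay measuring rescue of mutant channel to the surface after 24 h compound exposure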
STEP inh – STEP (human) phosphatase inhibition. P54829. recombinant STEP, OMFP fluorogenic substrate, fluorescence. inhibition, % at 20 µM. 0.25% of 360,000 active. AID 588621;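 active means inhibition at 20 µM, scaled per plate between control wells, above about 37%, limit read from the data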;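 further: 0% = DMSO with enzyme and substrate and 100% = substrate only without enzyme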
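material = STEP tyrosine phosphatase | reagent = fluorogenic phosphatase substrate OMFP at 25 µM final | doses = single compound dose of 20 µM, 1% DMSO final | schedule = 20 min reaction, room temperature, in the dark | measured by = fluorescence, 480/540 nm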
DNMT1 inh – DNMT1 (human) enzyme inhibition; P26358; DNMT1 molecular beacon, Hinp1I cleavage, fluorescence; inhibition (reported as % activation of signal), % at 10 µM; 0.83% of 360,000 active; AID 588458; in the data active means inhibition above about 50%
Scp1 inh – Scp-1 (human) phosphatase inhibition; Q9GZU7; Recombinant Scp1, phosphopeptide, malachite green phosphate absorbance; inhibition, % at 20 µM; 0.88% of 340,000 active; AID 493091;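 active means inhibition above about 50% at 20 µM, limit read from the data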;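 further: plate controls were DMSO wells with enzyme for no effect and wells lacking enzyme for full effect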
Target sequence (Q9GZU7 76-261 limits assumed): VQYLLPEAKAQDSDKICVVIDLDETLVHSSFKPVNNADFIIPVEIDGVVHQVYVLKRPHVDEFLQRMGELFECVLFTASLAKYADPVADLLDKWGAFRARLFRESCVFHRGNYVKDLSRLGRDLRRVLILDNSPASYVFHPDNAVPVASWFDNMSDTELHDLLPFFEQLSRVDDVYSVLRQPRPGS
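assay system = SCP-1 phosphatase catalytic domain, residues 76-261 | buffer or medium = 50 mM Tris acetate pH 5.5, 0.005% Tween-20, 10 mM MgCl2 | incubation = enzyme reaction 45 min at room temperature, colour 5 min, stabilisation 30 min | signal = Phosphate-binding colour reagent, absorbance read at 630 nm | measure = % inhibition at 20 µM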
LMPTP inh – LMPTP (human) inhibition | recombinant LMPTP-A, OMFP fluorogenic substrate, fluorescence intensity | inhibition, % at 20 µM | 0.22% of 360,000 active | AID 651560;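 active means compounds that cut the enzyme signal by at least half of the control window in the single-dose screen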;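 further: plate controls were DMSO wells with enzyme plus substrate for no effect and substrate without enzyme for full effect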
Target sequence (P24666 whole entry, looked up): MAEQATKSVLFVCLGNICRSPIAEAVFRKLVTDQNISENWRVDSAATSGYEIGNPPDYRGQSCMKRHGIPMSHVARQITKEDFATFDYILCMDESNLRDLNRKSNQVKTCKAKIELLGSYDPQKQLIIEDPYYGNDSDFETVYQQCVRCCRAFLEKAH
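material = LMPTP-A | quantity = 0.625 nM enzyme | reagent = OMFP substrate, 400 µM final | buffer or medium = Bis-Tris pH 6.0, DTT, detergent | detection = endpoint fluorescence intensity from OMFP dephosphorylation | dosing = single 20 µM dose | read-out basis = % inhibition relative to no-enzyme and uninhibited control wells | control set = no-enzyme and uninhibited controls | timing = 50 min at room temperature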
* hit, by the source's call; nt = no result shown; ! = a repeat was not active. Most compounds without a hit are left out; they make up all but 1.6% or so of the library.

SMILES	SUMO1 PPI mod	F508del corr	STEP inh	DNMT1 inh	Scp1 inh	LMPTP inh
O=C(CSc1n[nH]c(=O)[nH]c1=O)Nc1ccc2c(c1)C(=O)c1ccccc1C2=O	95.6*	0.2	88.1*	45.3	81.7*	68.7*
COC(=O)c1sc(NC(=O)c2cc(-c3ccccc3)nc3ccccc23)c(C#N)c1C	4.5	nt	90.9*	-26.7	-9.3	0.9
Nc1c(S(=O)(=O)O)cc(NC(=O)c2ccccc2)c2c1C(=O)c1ccccc1C2=O	69.4*	nt	33.4	39.1	70.6*	16.1
O=C(N/N=C/c1ccc(C(F)(F)F)cc1)c1ccc(O)cc1	-3.0	1.3	-1.5	6.4	-1.4	-0.2
COc1ccc(Cc2nnc(NN)[nH]c2=O)cc1OC	0.8	-2.6	2.3	0.8	-9.1	0.8
CCCNC(=O)C[C@H]1CC[C@H]2[C@@H](COC[C@@H](O)CN2C(=O)Nc2ccccc2OC)O1	nt	-2.6	nt	nt	nt	nt
C[C@@H]1CCCCO[C@H](CN(C)S(C)(=O)=O)[C@@H](C)CN([C@H](C)CO)C(=O)c2cc(NC(=O)CCC(F)(F)F)ccc2O1	nt	1.7	nt	nt	nt	nt
O=C(O)c1ccc(N=Nc2c(O)[nH]c3cc(Cl)ccc23)cc1	-8.0	3.3	9.1	2.1	56.3*	4.8
COCC#Cc1ccc2c(c1)O[C@H](CN(C)Cc1ccc(F)cc1)[C@H](C)CN([C@H](C)CO)S2(=O)=O	nt	-0.8	nt	nt	nt	nt
S=c1[nH]nc(-c2cc(-c3ccccc3)n[nH]2)n1/N=C/c1ccc(Br)s1	60.8*	-1.1	2.6	27.8	0.1	28.4
COC(=O)/C(=C\c1ccc([N+](=O)[O-])o1)NC(=O)c1ccccc1	-20.1	nt	1.5	5.5	-3.3	0.1
Clc1ccc(CSc2nncn2-c2ccc3c(c2)OCCO3)cc1	3.8	10.7*	0.3	-0.3	2.7	0.1
CC(C)NC(=O)Nc1ccc2c(c1)C(=O)N([C@H](C)CO)C[C@H](C)[C@@H](CN(C)C(=O)Nc1cccc3ccccc13)OCCCC[C@@H](C)O2	nt	2.8	nt	nt	nt	nt
CCc1nnc(NC(=O)CSc2ccc(-c3ccco3)nn2)s1	1.3	-10.1	-5.1	4.2	-4.9	-1.7
CCCNC(=O)N1[C@H](CO)[C@@H](c2ccc(C3=CCCC3)cc2)[C@@H]1CN(C)C(C)=O	nt	8.1*	nt	nt	nt	nt
CCN1[C@@H]2c3ccc(C4=CCCC4)c(=O)n3C[C@H]1[C@H](CO)[C@H]2C(=O)N[C@@H](C)c1ccccc1	nt	0.6	nt	nt	nt	nt
CCOC(=O)c1sc(NC(=O)c2c(CC)noc2C)nc1C	3.0	14.2*	-1.9	1.8	-4.8	-0.9
O=C(COC(=O)Cc1ccc(F)cc1)Nc1ccc2[nH]c(=O)[nH]c2c1	73.7*	0.7	0.0	-2.1	-3.9	-0.5
CC(C)c1ccc(S(=O)(=O)/N=C2/C=C(Sc3ncn[nH]3)C(=O)c3ccccc32)cc1	91.7*	nt	14.6	31.9	2.4	8.8
O=C(N/N=C/c1ccc(-c2ccc(Cl)c(C(=O)O)c2)o1)c1cc2c(ccc3ccccc32)o1	20.9	-1.3	27.7	32.4	88.8*	7.8
O=[N+]([O-])c1ccc2nc(-c3ccc(Cl)cc3)[nH]c2c1	-0.2	3.1	6.1	-21.3	-6.0	4.4
Cc1ccc(S(=O)(=O)Nc2ccc3c(c2)C(=O)N([C@H](C)CO)C[C@@H](C)[C@H](CN(C)S(=O)(=O)c2ccccc2)OCCCC[C@H](C)O3)cc1	nt	-2.9	nt	nt	nt	nt
COc1cccc(CNC(=O)C[C@H]2C=C[C@H](NC(=O)C3CC3)[C@H](CO)O2)c1	nt	0.0	nt	nt	nt	nt
COc1cccc(-n2c(SCc3cc(=O)oc4cc(O)c(O)cc34)nc3ccccc3c2=O)c1	2.1	nt	12.0	30.6	31.9	52.1*
Cc1nc(S/C(=C\c2ccc(-c3ccc(C(=O)O)c(Cl)c3)o2)C(=O)O)n[nH]1	57.5*	-0.4	25.5	91.4*	83.4*	9.9
SMILES	SUMO1 PPI mod	F508del corr	STEP inh	DNMT1 inh	Scp1 inh	LMPTP inh
CO[C@H]1CN(C)C(=O)c2ccc(NC(=O)C3CC3)cc2OC[C@@H](C)N(Cc2cncnc2)C[C@@H]1C	nt	0.8	nt	nt	nt	nt
COc1ccc(/C(C)=N/NC(=O)c2nnn(-c3nonc3N)c2-c2cccs2)cc1	-4.4	2.7	-5.4	0.7	-8.2	-0.6
Cc1ccc(-c2ccc([C@H]3[C@@H](CO)N4CCCCN(C(=O)Nc5cccc(F)c5)C[C@H]34)cc2)cc1	nt	8.0*	nt	nt	nt	nt
COc1ccc2c3c(n(C)c2c1)[C@H](CO)N(C(=O)Nc1ccc(F)cc1)CC31CN(S(=O)(=O)c2cccc(C)c2)C1	nt	6.7	nt	nt	nt	nt
CN(C)C(=O)c1cccc(-c2ccc([C@H]3[C@H](CO)N4C(=O)CN(C(=O)CC5CC5)C[C@@H]34)cc2)c1	nt	-2.1	nt	nt	nt	nt
CCNC(=O)C[C@H]1C=C[C@H](NC(=O)C2CCC2)[C@H](CO)O1	nt	-2.2	nt	nt	nt	nt
C/C(=N/NC(=O)c1cc(O)c(O)c(O)c1)c1ccc([N+](=O)[O-])cc1	-16.2	-1.5	1.1	11.2	50.5*	10.3
CCOc1ccc(NC(=O)c2ccc(CNc3c(NC4CCCCC4)c(=O)c3=O)cc2)cc1	12.2	2.5	-0.3	55.7*	4.1	-1.5
COc1cccc(OC)c1-c1nn2c(-c3cc(-c4ccccc4)n[nH]3)nnc2s1	-2.1	nt	3.6	17.0	90.3*	56.2*
COc1ccc(/C(C)=N/Nc2ccccc2Cl)c(O)c1	58.2*	0.3	9.2	21.5	27.3	0.2
CCSc1nnc(N2C(=O)C(O)=C(C(=O)c3ccco3)C2c2cccc(OC)c2)s1 (stereo unspecified)	-3.1	9.3*	-2.8	2.7	-7.9	4.0
C[C@@H]1CN([C@@H](C)CO)C(=O)c2cc(-c3cncnc3)cnc2O[C@@H]1CN(C)C(=O)Cc1ccccn1	nt	-0.8	nt	nt	nt	nt
CCNC(=O)[C@H]1[C@H](CO)[C@H]2Cn3c(ccc(-c4ccc(F)cc4)c3=O)[C@@H]1N2C	nt	0.7	nt	nt	nt	nt
N#Cc1cccc(NC(=O)CSc2ccc3c4c(cccc24)C(=O)c2ccccc2-3)c1	-14.5	nt	-8.8	82.2*	41.8	27.1
COCCSc1ccccc1C(=O)Nc1cc([N+](=O)[O-])ccc1OC	-18.7	18.2*	3.1	1.4	-10.5	-0.5
Nc1cccc2nsnc12	-8.4	0.6	1.1	-21.1	14.7	-0.1
C/C=C/c1ccc([C@@H]2[C@H](CO)N3CCCCN(S(=O)(=O)c4ccccc4)C[C@@H]23)cc1	nt	31.4*	nt	nt	nt	nt
